ChEMBL document CHEMBL1125898, “Synthesis and biological activity of 2'-deoxy-4'-thio pyrimidine nucleosides” (J Med Chem, 1991)

Tests used:
[1] = tested on: L1210; assay: The concentration required to produce a 50% reduction in the rate of cell proliferation in murine leukemia L1210 cells; type: functional, cell-based; conditions: Mus musculus
[2] = tested on: HEp-2; assay: The concentration required to produce a 50% inhibition of clone formation in human epidermoid carcinoma H-Ep-2 cells; type: functional, cell-based
[3] = tested on: CCRF-CEM; assay: The concentration required to inhibit cell growth to 50% of untreated controls in human T-cell leukemia CCRF-CEM cells; type: functional, cell-based
[4] = tested on: HEp-2; assay: The concentration required to produce a 50% inhibition of clone formation in human epidermoid carcinoma H-Ep-2 cells; NA=no cytotoxicity at 160 uM; type: functional, cell-based
Outline: (§1)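 Highest concentration tested was 160 μM. IC50 is the concentration giving a 50% inhibition of clone formation (H-Ep-2) or a 50% reduction in the rate of cell proliferation (L1210).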

[5] = tested on: L1210; assay: The concentration required to produce a 50% reduction in the rate of cell proliferation in murine leukemia L1210 cells; NA=no cytotoxicity at 160 uM; type: functional, cell-based, Mus musculus; outline: as §1

IC50 [1] [nM]	IC50 [2] [nM]	IC50 [3] [nM]	SMILES	IC50 [4]	IC50 [5]
1200	< 200		Nc1ccn([C@H]2C[C@H](O)[C@@H](CO)S2)c(=O)n1 [4'-THIO-2'-DEOXYCYTIDINE]		
1000	< 200	3500	Nc1ccn(C2C[C@H](O)[C@@H](CO)S2)c(=O)n1 (stereo not given in full)		
2700	2100	4000	O=c1ccn([C@H]2C[C@H](O)[C@@H](CO)S2)c(=O)[nH]1		
120	140	670	Cc1cn([C@H]2C[C@H](O)[C@@H](CO)S2)c(=O)[nH]c1=O [4'-THIOTHYMIDINE]		
66000	25000		Cc1cn([C@@H]2C[C@H](O)[C@@H](CO)S2)c(=O)[nH]c1=O		
			O=c1ccn(C2CC(O)C(CO)S2)c(=O)[nH]1 (stereo not given)	Not Active	Not Active
